From ChEMBL document CHEMBL4665669, “Novel tertiary sulfonamide derivatives containing benzimidazole moiety as potent anti-gastric cancer agents: Design, synthesis and SAR studies” (Eur J Med Chem, 2019)
Activity calls are given as the source filed them. The calls are words filed in the database; no cut-off is given here.

Key:
SGC-7901 [1] = assay: Induction of apoptosis in human SGC-7901 cells assessed as cleavage of caspase-7 at 0.5 to 1.5 umol/L after 48 hrs Western blot analysis; type: functional, cell-based; settings: dose micromol/L 0.5-1.5, time 48.0 hrs
Method in brief: (§1)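 Western blot. Cells were treated with compound concentrations or DMSO for 48 h, then lysed, and lysates were denatured, run on SDS-PAGE and transferred to nitrocellulose. After blocking in 5% skimmed milk, membranes were incubated with primary antibodies at 4 °C for 8 h, then secondary antibodies, with ECL detection.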

HGC-27 [2] = assay: Cell cycle arrest in human HGC-27 cells assessed as accumulation at G2/M phase at 0.5 to 1.5 umol/L after 48 hrs by RNase/propidium iodide staining based flow cytometry; type: functional; settings: dose micromol/L 0.5-1.5, time 48.0 hrs
Method in brief: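 MGC-803, SGC-7901 and HGC-27 cells were seeded in 6-well plates and treated 48 h with compound or DMSO. Cells were then harvested and fixed in 70% cold ethanol at 4 °C for 8 h, and cell-cycle phase distribution was quantified by flow cytometry.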

HGC-27 [3] = assay: Inhibition of Ras/Raf/MEK/ERK signalling pathway in human HGC-27 cells assessed as decrease in c-Raf phosphorylation after 48 hrs by Western blot analysis; type: cell-based; settings: dose micromol/L 0.5-1.5, time 48.0 hrs
Method in brief: (§2)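 Cells treated with graded concentrations or DMSO for 48 h, then harvested and lysed. Lysates denatured, resolved by SDS-PAGE and transferred to nitrocellulose. Membranes blocked with 5% skimmed milk and probed with primary antibodies at 4 °C for 8 h, then with secondary antibodies. Bands detected by ECL.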

MGC-803 [4] = assay: Induction of apoptosis in human MGC-803 cells assessed as downregulation of c-IAP1 level at 0.5 to 1.5 umol/L after 48 hrs Western blot analysis; type: functional, cell-based; settings: dose micromol/L 0.5-1.5, time 48.0 hrs; method in brief: as §1
[5] = Selectivity index, ratio of IC50 for human GES1 cells to IC50 for human HGC-27 cells assessed as inhibition of cell proliferation after 48 hrs by MTT assay
Method in brief: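 Fold selectivity is the IC50 in GES-1 normal gastric epithelial cells divided by the IC50 in the gastric cancer line (HGC-27, MGC-803 or SGC-7901). Both IC50s come from 48 h exposure, MTT (4 h, 37 °C), DMSO solubilisation and 490 nm absorbance, with three independent experiments.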

HGC-27 [6] = assay: Anticancer activity against human HGC-27 cells assessed as cell growth at 0.5 to 1.5 umol/L after 48 hrs by MTT assay relative to control; type: functional; settings: dose micromol/L 0.5-1.5
SGC-7901 [7] = assay: Cell cycle arrest at M phase in human SGC-7901 cells assessed as upregulation of p-Histone-3 level at 0.5 to 1.5 umol/L after 48 hrs by Western blot analysis; type: functional, cell-based; settings: dose micromol/L 0.5-1.5, time 48.0 hrs; method in brief: as §1
HGC-27 [8] = assay: Induction of apoptosis in human HGC-27 cells assessed as downregulation of c-IAP1 level at 0.5 to 1.5 umol/L after 48 hrs Western blot analysis; type: functional, cell-based; settings: dose micromol/L 0.5-1.5, time 48.0 hrs; method in brief: as §1
MGC-803 [9] = assay: Induction of apoptosis in human MGC-803 cells assessed as upregulation of NOXA level at 0.5 to 1.5 umol/L after 48 hrs Western blot analysis; type: functional, cell-based; settings: dose micromol/L 0.5-1.5, time 48.0 hrs; method in brief: as §1
MCF7 = assay: Anticancer activity against human MCF7 cells assessed as inhibition of cell proliferation after 48 hrs by MTT assay; type: functional, cell-based; settings: MCF7, 48 h
Method in brief: (§3)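 MTT assay with 48 h compound exposure. MTT solution was then added and incubated 4 h at 37 °C, the supernatant discarded and formazan dissolved in DMSO, with absorbance read at 490 nm. IC50 values were calculated from three independent experiments, reported as mean SD.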

SGC-7901 [10] = assay: Inhibition of Akt/mTOR signalling pathway in human SGC-7901 cells assessed as decrease in AKT phosphorylation at Ser473 residue at 0.5 to 1.5 umol/L after 48 hrs by Western blot analysis; type: cell-based; settings: dose micromol/L 0.5-1.5, time 48.0 hrs; method in brief: as §2
MGC-803 [11] = assay: Anticancer activity against human MGC-803 cells assessed as inhibition of cell proliferation after 48 hrs by MTT assay; type: functional, cell-based; method in brief: as §3
SGC-7901 [12] = assay: Cell cycle arrest at G2 phase in human SGC-7901 cells assessed as downregulation of Cyclin B level at 0.5 to 1.5 umol/L after 48 hrs by Western blot analysis; type: functional, cell-based; settings: dose micromol/L 0.5-1.5, time 48.0 hrs; method in brief: as §1
SGC-7901 [13] = assay: Induction of apoptosis in human SGC-7901 cells assessed as increase in nucleus concentration at 0.5 to 1.5 umol/L after 48 hrs by imaging analysis; type: functional, cell-based; settings: dose micromol/L 0.5-1.5, time 48.0 hrs
MGC-803 [14] = assay: Cell cycle arrest at M phase in human MGC-803 cells assessed as upregulation of p-Histone-3 level at 0.5 to 1.5 umol/L after 48 hrs by Western blot analysis; type: functional, cell-based; settings: dose micromol/L 0.5-1.5, time 48.0 hrs; method in brief: as §1
MGC-803 [15] = assay: Induction of apoptosis in human MGC-803 cells assessed as cleavage of caspase-7 at 0.5 to 1.5 umol/L after 48 hrs Western blot analysis; type: functional, cell-based; settings: dose micromol/L 0.5-1.5, time 48.0 hrs; method in brief: as §1
MGC-803 [16] = assay: Inhibition of Ras/Raf/MEK/ERK signalling pathway in human MGC-803 cells assessed as downregulation of FoxO3a expression at 0.5 to 1.5 umol/L after 48 hrs by Western blot analysis; type: cell-based; settings: dose micromol/L 0.5-1.5, time 48.0 hrs; method in brief: as §2
HGC-27 [17] = assay: Inhibition of Ras/Raf/MEK/ERK signalling pathway in human HGC-27 cells assessed as decrease in ERK1/2 phosphorylation after 48 hrs by Western blot analysis; type: cell-based; settings: dose micromol/L 0.5-1.5, time 48.0 hrs; method in brief: as §2
HGC-27 [18] = assay: Induction of apoptosis in human HGC-27 cells assessed as cleavage of PARP at 0.5 to 1.5 umol/L after 48 hrs Western blot analysis; type: functional, cell-based; settings: dose micromol/L 0.5-1.5, time 48.0 hrs; method in brief: as §1
PC-3 = assay: Anticancer activity against human PC-3 cells assessed as inhibition of cell proliferation after 48 hrs by MTT assay; type: functional, cell-based; settings: PC-3, 48 h; method in brief: as §3
MGC-803 [19] = assay: Anticancer activity against human MGC-803 cells assessed as cell growth at 0.5 to 1.5 umol/L after 48 hrs by MTT assay relative to control; type: functional; settings: dose micromol/L 0.5-1.5
SGC-7901 [20] = assay: Cell cycle arrest at G2 phase in human SGC-7901 cells assessed as downregulation of CDK1 level at 0.5 to 1.5 umol/L after 48 hrs by Western blot analysis; type: functional, cell-based; settings: dose micromol/L 0.5-1.5, time 48.0 hrs; method in brief: as §1
SGC-7901 [21] = assay: Anticancer activity against human SGC-7901 cells assessed as inhibition of cell proliferation after 48 hrs by MTT assay; type: functional, cell-based; method in brief: as §3
HGC-27 [22] = assay: Inhibition of Ras/Raf/MEK/ERK signalling pathway in human HGC-27 cells assessed as downregulation of FoxO3a expression at 0.5 to 1.5 umol/L after 48 hrs by Western blot analysis; type: cell-based; settings: dose micromol/L 0.5-1.5, time 48.0 hrs; method in brief: as §2
HGC-27 [23] = assay: Induction of apoptosis in human HGC-27 cells assessed as downregulation of Bcl-2 level at 0.5 to 1.5 umol/L after 48 hrs Western blot analysis; type: functional, cell-based; settings: dose micromol/L 0.5-1.5, time 48.0 hrs; method in brief: as §1
SGC-7901 [24] = assay: Induction of apoptosis in human SGC-7901 cells assessed as upregulation of NOXA level at 0.5 to 1.5 umol/L after 48 hrs Western blot analysis; type: functional, cell-based; settings: dose micromol/L 0.5-1.5, time 48.0 hrs; method in brief: as §1
MGC-803 [25] = assay: Induction of apoptosis in human MGC-803 cells assessed as increase in nucleus concentration at 0.5 to 1.5 umol/L after 48 hrs by imaging analysis; type: functional, cell-based; settings: dose micromol/L 0.5-1.5, time 48.0 hrs
MGC-803 [26] = assay: Induction of apoptosis in human MGC-803 cells after 48 hrs by flow cytometry analysis; type: functional, cell-based; settings: dose micromol/L 0.5-1.5, time 48.0 hrs
HGC-27 [27] = assay: Cell cycle arrest at M phase in human HGC-27 cells assessed as upregulation of p-Histone-3 level at 0.5 to 1.5 umol/L after 48 hrs by Western blot analysis; type: functional, cell-based; settings: dose micromol/L 0.5-1.5, time 48.0 hrs; method in brief: as §1
SGC-7901 [28] = assay: Induction of apoptosis in human SGC-7901 cells induction of DNA fragmentation at 0.5 to 1.5 umol/L after 48 hrs by imaging analysis; type: functional, cell-based; settings: dose micromol/L 0.5-1.5, time 48.0 hrs

SMILES: COc1cc(N(Cc2nc3ccccc3[nH]2)S(=O)(=O)c2ccc(C)cc2)cc(OC)c1OC
- Activity (SGC-7901 [1]): Active
- Activity (HGC-27 [2]): Active
- inhibition (HGC-27 [3]): Dose-dependent effect
- Activity (MGC-803 [4]): Active
- Ratio IC50 [5]: 9.4
- fold change (FC) (HGC-27 [6]): <2
- Activity (SGC-7901 [7]): Active
- Activity (HGC-27 [8]): Active
- Activity (MGC-803 [9]): Active
- IC50 (MCF7): 5.4 µM
- inhibition (SGC-7901 [10]): Active
- Activity (MGC-803 [11]): Dose-dependent effect
- IC50 (MGC-803 [11]; MGC-803, 48 h): 1020 nM
- Activity (SGC-7901 [12]): Active
- Activity (SGC-7901 [13]): Active
- Activity (MGC-803 [14]): Active
- Activity (MGC-803 [15]): Active
- inhibition (MGC-803 [16]): Active
- inhibition (HGC-27 [17]): Dose-dependent effect
- Activity (HGC-27 [18]): Active
- IC50 (PC-3): 3.34 µM
- fold change (FC) (MGC-803 [19]): <2
- Activity (SGC-7901 [20]): Active
- Activity (SGC-7901 [21]): Dose-dependent effect
- IC50 (SGC-7901 [21]; SGC-7901, 48 h): 2300 nM
- inhibition (HGC-27 [22]): Active
- Activity (HGC-27 [23]): Active
- Activity (SGC-7901 [24]): Active
- Activity (MGC-803 [25]): Active
- Activity (MGC-803 [26]): Dose-dependent effect
- Activity (HGC-27 [27]): Active
- Activity (SGC-7901 [28]): Active
